From ChEMBL document CHEMBL1122210, “(2-Chloroethyl)nitrosourea congeners of amino acid amides” (J Med Chem, 1982)

Assays:
L1210 [1] = assay: Tested for Mean survival days against mouse leukemia L1210 cells; format: functional
Method in brief: (§1)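 Male BDF1 hybrid mice inoculated ip with 10⁶ L1210 lymphoid leukemia cells; compounds dissolved in distilled water, given ip once daily for 3 days starting 24 h after implantation (day 1). %ILS = 100(T/C−1) versus untreated tumor-bearing controls, counting 60-day survivors; 60-day survivors tallied per treated group.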

L1210 [2] = assay: Tested for Maximal effective dose against mouse leukemia L1210 cells; format: functional
Method in brief: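 Male BDF1 hybrid mice inoculated ip with 10⁶ L1210 lymphoid leukemia cells; compounds in distilled water given ip once daily for 3 days starting 24 h after implantation (day 1). Percent ILS = 100(T/C-1) versus untreated tumor-bearing controls, counting 60-day survivors. Maximal effective dose recorded.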

L1210 [3] = assay: Tested for Percent increase in life span against mouse leukemia L1210 cells; format: functional; method in brief: as §1
L1210 [4] = assay: Tested for ratio of maximal effective dose/the dose which gives 30% ILS against mouse leukemia L1210 cells; format: cell-based
Method in brief: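 In the L1210 model (male BDF1 mice, 10⁶ cells ip, ip dosing in distilled water once daily on days 1–3), therapeutic index is the maximal effective dose divided by the dose giving 30% ILS. ILS = 100(T/C-1), 60-day survivors included.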

L1210 [5] = assay: Tested for Number of 60 days survivors per 5 treated mice against mouse leukemia L1210 cells; format: functional; method in brief: as §1
[6] = Tested in vitro for Half- life period of the compound; format: ADME
[7] = Tested for the toxicity after ip administration in SLC-BDF1 male mice; format: organism-based; details: SLC-BDF1, mouse, in vivo
Method in brief: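 SLC-BDF1 male mice, 5 weeks old, six per group, single intraperitoneal injection; deaths observed for 21 days; LD50 with 95% fiducial limits by the Litchfield-Wilcoxon method.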

[8] = Tested for the toxicity after iv administration in SLC-BDF1 male mice; format: organism-based; details: SLC-BDF1, mouse, in vivo
Method in brief: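 SLC-BDF1 male mice, 5 weeks old, six per group, single intravenous injection; deaths observed for 21 days; LD50 with 95% fiducial limits by the Litchfield-Wilcoxon method.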

| SMILES | Mean survival days (L1210 [1]) | maximal effective dose (L1210 [2]) [mg/kg/day] | ILS (L1210 [3]) [%] | Therapeutic index (L1210 [4]) | Survivors (L1210 [5]) | half-life [6] [min] | LD50 [7] [mg/kg] | LD50 [8] [mg/kg] |
| --- | --- | --- | --- | --- | --- | --- | --- | --- |
| NC(=O)C(Cc1ccc(O)cc1)NC(=O)N(CCCl)N=O (centres undefined) | >35.4 | 16 | >342.5 | 10 | 2 | – | – | – |
| CC(O)C(NC(=O)N(CCCl)N=O)C(N)=O (centres undefined) | >60 | 8 | >757.1 | 40 | 5 | 23.3 | – | – |
| NC(=O)CNC(=O)N(CCCl)N=O | >60 | 16 | >679.2 | 36.4 | 5 | 44 | 21.2 | 22.4 |
| CC(NC(=O)N(CCCl)N=O)C(N)=O (centres undefined) | >60 | 8 | >710.8 | 14.3 | 5 | 37 | – | – |
| NC(=O)C(Cc1ccccc1)NC(=O)N(CCCl)N=O (centres undefined) | >38.2 | 32 | >445.7 | 3.8 | 1 | 49.9 | – | – |
| NC(=O)CCCNC(=O)N(CCCl)N=O | >60 | 16 | >733.3 | 7.3 | 5 | 72.5 | – | – |
| CSCCC(NC(=O)N(CCCl)N=O)C(N)=O (centres undefined) | 27.2 | 16 | 277.8 | 5.9 | 0 | 38.1 | – | – |
| NC(=O)CCNC(=O)N(CCCl)N=O | >60 | 16 | >733.3 | 15.2 | 5 | 61 | – | – |
| CC(C)CC(NC(=O)N(CCCl)N=O)C(N)=O (centres undefined) | >60 | 24 | >757.1 | 11.4 | 5 | 48.3 | – | – |
| NC(=O)C(CO)NC(=O)N(CCCl)N=O (centres undefined) | >60 | 8 | >757.1 | 40 | 5 | 19.8 | – | – |
| NC(=O)C1CCCN1C(=O)N(CCCl)N=O (centres undefined) | >25.2 | 64 | >250 | 5.6 | 1 | 295 | 220 | 195 |
| CC(C)C(NC(=O)N(CCCl)N=O)C(N)=O (centres undefined) | >60 | 8 | >757.1 | 15.7 | 5 | 44.5 | – | – |
| NC(=O)CC(NC(=O)N(CCCl)N=O)C(N)=O (centres undefined) | >42.8 | 8 | >494.4 | 15.7 | 2 | 32.1 | – | – |
| CN(CC(N)=O)C(=O)N(CCCl)N=O [SARCNU] | >60 | 225 | >710 | 15.5 | 5 | 330 | 392 | 427 |
